In ChEMBL document CHEMBL3228025, “Synthesis and analgesic activities of some (4-substituted phenyl-1-piperazinyl)alkyl 2-aminobenzoates and 2-aminonicotinates” (J Med Chem, 1979):

How the values were obtained:
[1] = Acute toxicity in po dosed CD1 mouse after 7 days; type: organism-based; settings: in vivo
Outline: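 Male CD1 mice, 20 ± 2 g, oral dosing at 10 mL/kg as an aqueous solution or suspension in 1% Tween 80 in distilled water. At least 10 animals per dose level, observed for 7 days. Oral LD50 calculated by the Litchfield–Wilcoxon method.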

Mus musculus [2] = test: Analgesic activity in po dosed CD1 mouse assessed as inhibition of acetic acid-induced writhing administered 30 mins prior to acetic acid challenge measured after 15 mins; type: functional
Outline: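 Male CD1 mice, 20 ± 2 g, randomly grouped and dosed orally at several levels (10 mL/kg, 1% Tween 80 vehicle), with at least two groups of six per dose. After 30 min, 0.6% acetic acid was given ip at 10 mL/kg, and writhes were counted per group over 15 min. ED50 (dose halving writhes) was read graphically, with no SEM computed.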

Rattus norvegicus = test: Antiinflammatory activity in po dosed CD1 rat assessed as inhibition of carrageenan-induced paw edema administered 1 hr prior to carrageenan challenge measured after 3 hrs
Mus musculus [3] = test: Analgesic activity in po dosed OF1 mouse assessed as dose required to double paw licking reaction time after 30 mins by hot plate test; type: functional; settings: 0.5 h
Outline: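 Male OF1 mice, 20 ± 2 g, given oral doses at several levels in 1% Tween 80 at 10 mL/kg, at least 10 per dose. After 30 min each mouse was placed on a metal plate at 56 °C and paw-licking latency was recorded. ED2 (dose doubling latency) was read graphically, with SEM and Dunnett's t versus controls.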

O=C(OCCN1CCN(c2ccccc2)CC1)c1ccccc1Nc1cccc(C(F)(F)F)c1
LD50 at 168 h [1]: > 2000 mg/kg | ED50 (Mus musculus [2]): 400 mg/kg | ED40 (Rattus norvegicus): 100 mg/kg

Cc1cccc(Nc2ccccc2C(=O)OCCN2CCN(c3ccccc3)CC2)c1C
LD50 at 168 h [1]: 4000 mg/kg | ED50 (Mus musculus [2]): 90 mg/kg | ED40 (Rattus norvegicus): > 50 mg/kg

O=C(OCCN1CCN(c2ccccc2)CC1)c1ccccc1Nc1cccc(OC(F)(F)F)c1
LD50 at 168 h [1]: 2000 mg/kg | ED50 (Mus musculus [2]): > 400 mg/kg | ED40 (Rattus norvegicus): 150 mg/kg

O=C(OCCN1CCN(c2cccc(Cl)c2)CC1)c1ccccc1Nc1cccc(SC(F)(F)F)c1
LD50 at 168 h [1]: 2000 mg/kg | ED50 (Mus musculus [2]): > 400 mg/kg | ED40 (Rattus norvegicus): > 50 mg/kg

O=C(OCCN1CCN(c2cccc(C(F)(F)F)c2)CC1)c1ccccc1Nc1cccc(SC(F)(F)F)c1
LD50 at 168 h [1]: > 4000 mg/kg | ED50 (Mus musculus [2]): 300 mg/kg | ED40 (Rattus norvegicus): > 50 mg/kg

O=C(OCCN1CCN(c2cccc(C(F)(F)F)c2)CC1)c1cccnc1Nc1cccc(SC(F)(F)F)c1
LD50 at 168 h [1]: > 4000 mg/kg | ED50 (Mus musculus [2]): 250 mg/kg | ED40 (Rattus norvegicus): > 50 mg/kg

O=C(OCCN1CCN(c2cccc(Cl)c2)CC1)c1cccnc1Nc1cccc(SC(F)(F)F)c1
LD50 at 168 h [1]: > 4000 mg/kg | ED50 (Mus musculus [2]): 100 mg/kg | ED40 (Rattus norvegicus): > 300 mg/kg

Cc1c(Cl)cccc1Nc1ncccc1C(=O)OCCN1CCN(c2cccc(C(F)(F)F)c2)CC1
LD50 at 168 h [1]: > 4000 mg/kg | ED50 (Mus musculus [2]): 200 mg/kg | ED40 (Rattus norvegicus): > 100 mg/kg

CC(CN1CCN(c2ccccc2)CC1)OC(=O)c1ccccc1Nc1ccnc2cc(Cl)ccc12 (stereo not given)
LD50 at 168 h [1]: > 2000 mg/kg | ED2 (Mus musculus [3]): 200 mg/kg | ED50 (Mus musculus [2]): 63 mg/kg | ED40 (Rattus norvegicus): 300 mg/kg

O=C(OCCCN1CCN(c2ccccc2)CC1)c1ccccc1Nc1ccnc2cc(Cl)ccc12
LD50 at 168 h [1]: 2000 mg/kg | ED2 (Mus musculus [3]): 250 mg/kg | ED50 (Mus musculus [2]): 60 mg/kg | ED40 (Rattus norvegicus): 50 mg/kg

O=C(OCCN1CCN(c2ccccc2)CC1)c1ccccc1Nc1ccnc2cc(Cl)ccc12
LD50 at 168 h [1]: 4250 mg/kg | ED2 (Mus musculus [3]): 200 mg/kg | ED50 (Mus musculus [2]): 75 mg/kg | ED40 (Rattus norvegicus): 120 mg/kg

Cc1cc(Nc2ccccc2C(=O)OCCN2CCN(c3ccccc3)CC2)c2ccc(Cl)cc2n1
LD50 at 168 h [1]: 4000 mg/kg | ED2 (Mus musculus [3]): 300 mg/kg | ED50 (Mus musculus [2]): 110 mg/kg | ED40 (Rattus norvegicus): > 200 mg/kg

COc1ccc(N2CCN(CCOC(=O)c3ccccc3Nc3ccnc4cc(Cl)ccc34)CC2)cc1
ED2 (Mus musculus [3]): > 300 mg/kg | ED50 (Mus musculus [2]): 200 mg/kg | ED40 (Rattus norvegicus): 45 mg/kg

Cc1ccc(C)c(N2CCN(CCOC(=O)c3ccccc3Nc3ccnc4cc(Cl)ccc34)CC2)c1
LD50 at 168 h [1]: 4000 mg/kg | ED2 (Mus musculus [3]): 300 mg/kg | ED50 (Mus musculus [2]): 22 mg/kg | ED40 (Rattus norvegicus): 120 mg/kg

Cc1ccc(Cl)cc1N1CCN(CCOC(=O)c2ccccc2Nc2ccnc3cc(Cl)ccc23)CC1
LD50 at 168 h [1]: > 4000 mg/kg | ED2 (Mus musculus [3]): > 300 mg/kg | ED50 (Mus musculus [2]): 15 mg/kg | ED40 (Rattus norvegicus): 30 mg/kg

O=C(OCCN1CCN(c2ccc(Cl)cc2)CC1)c1ccccc1Nc1ccnc2cc(Cl)ccc12
LD50 at 168 h [1]: > 2000 mg/kg | ED2 (Mus musculus [3]): > 300 mg/kg | ED50 (Mus musculus [2]): 80 mg/kg | ED40 (Rattus norvegicus): 100 mg/kg

O=C(OCCN1CCN(c2cccc(Cl)c2)CC1)c1ccccc1Nc1ccnc2cc(Cl)ccc12
LD50 at 168 h [1]: 4000 mg/kg | ED2 (Mus musculus [3]): 60 mg/kg | ED50 (Mus musculus [2]): 10 mg/kg | ED40 (Rattus norvegicus): > 100 mg/kg

O=C(OCCN1CCN(c2cccc(C(F)(F)F)c2)CC1)c1ccccc1Nc1ccnc2cc(Cl)ccc12
ED2 (Mus musculus [3]): 150 mg/kg | ED50 (Mus musculus [2]): 24 mg/kg | ED40 (Rattus norvegicus): 40 mg/kg

O=C(OCCN1CCN(c2cccc(OC(F)(F)F)c2)CC1)c1ccccc1Nc1ccnc2cc(Cl)ccc12
LD50 at 168 h [1]: 4000 mg/kg | ED2 (Mus musculus [3]): > 300 mg/kg | ED50 (Mus musculus [2]): 120 mg/kg | ED40 (Rattus norvegicus): 50 mg/kg

O=C(OCCN1CCN(c2cccc(SC(F)(F)F)c2)CC1)c1ccccc1Nc1ccnc2cc(Cl)ccc12
LD50 at 168 h [1]: 3000 mg/kg | ED2 (Mus musculus [3]): 200 mg/kg | ED50 (Mus musculus [2]): 120 mg/kg | ED40 (Rattus norvegicus): 30 mg/kg

O=C(OCCN1CCN(c2ccccc2)CC1)c1ccccc1Nc1ccnc2c(Cl)cccc12
LD50 at 168 h [1]: > 4000 mg/kg | ED2 (Mus musculus [3]): > 250 mg/kg | ED50 (Mus musculus [2]): 80 mg/kg | ED40 (Rattus norvegicus): 300 mg/kg

O=C(OCCN1CCN(c2ccccc2)CC1)c1ccccc1Nc1ccnc2cc(C(F)(F)F)ccc12
LD50 at 168 h [1]: 2500 mg/kg | ED2 (Mus musculus [3]): 300 mg/kg | ED50 (Mus musculus [2]): 30 mg/kg | ED40 (Rattus norvegicus): 40 mg/kg

O=C(OCCN1CCN(c2cccc(Cl)c2)CC1)c1ccccc1Nc1ccnc2cc(C(F)(F)F)ccc12
LD50 at 168 h [1]: > 4000 mg/kg | ED2 (Mus musculus [3]): 150 mg/kg | ED50 (Mus musculus [2]): 9 mg/kg | ED40 (Rattus norvegicus): 30 mg/kg

O=C(OCCN1CCN(c2cccc(OC(F)(F)F)c2)CC1)c1ccccc1Nc1ccnc2cc(C(F)(F)F)ccc12
LD50 at 168 h [1]: 3500 mg/kg | ED2 (Mus musculus [3]): > 300 mg/kg | ED50 (Mus musculus [2]): 20 mg/kg | ED40 (Rattus norvegicus): 50 mg/kg

O=C(OCCN1CCN(c2cccc(SC(F)(F)F)c2)CC1)c1ccccc1Nc1ccnc2cc(C(F)(F)F)ccc12
LD50 at 168 h [1]: 3750 mg/kg | ED2 (Mus musculus [3]): > 300 mg/kg | ED50 (Mus musculus [2]): 8 mg/kg | ED40 (Rattus norvegicus): 30 mg/kg

O=C(OCCN1CCN(c2cc(C(F)(F)F)cc(C(F)(F)F)c2)CC1)c1ccccc1Nc1ccnc2cc(C(F)(F)F)ccc12
LD50 at 168 h [1]: 4000 mg/kg | ED2 (Mus musculus [3]): > 300 mg/kg | ED50 (Mus musculus [2]): 20 mg/kg | ED40 (Rattus norvegicus): 80 mg/kg

Cc1ccc(Cl)cc1N1CCN(CCOC(=O)c2ccccc2Nc2ccnc3cc(C(F)(F)F)ccc23)CC1
LD50 at 168 h [1]: 3000 mg/kg | ED2 (Mus musculus [3]): > 300 mg/kg | ED50 (Mus musculus [2]): 20 mg/kg | ED40 (Rattus norvegicus): 65 mg/kg

O=C(OCCN1CCN(c2ccccc2)CC1)c1ccccc1Nc1ccnc2c(C(F)(F)F)cccc12
LD50 at 168 h [1]: 3000 mg/kg | ED2 (Mus musculus [3]): > 300 mg/kg | ED50 (Mus musculus [2]): 35 mg/kg | ED40 (Rattus norvegicus): 64 mg/kg

O=C(OCCN1CCN(c2cccc(Cl)c2)CC1)c1ccccc1Nc1ccnc2c(C(F)(F)F)cccc12
LD50 at 168 h [1]: > 3000 mg/kg | ED2 (Mus musculus [3]): > 300 mg/kg | ED50 (Mus musculus [2]): 18 mg/kg | ED40 (Rattus norvegicus): 100 mg/kg

O=C(OCCN1CCN(c2cccc(C(F)(F)F)c2)CC1)c1ccccc1Nc1ccnc2c(C(F)(F)F)cccc12
LD50 at 168 h [1]: > 3000 mg/kg | ED2 (Mus musculus [3]): 100 mg/kg | ED50 (Mus musculus [2]): 40 mg/kg | ED40 (Rattus norvegicus): 120 mg/kg

O=C(OCCN1CCN(c2cccc(SC(F)(F)F)c2)CC1)c1ccccc1Nc1ccnc2c(C(F)(F)F)cccc12
LD50 at 168 h [1]: > 3000 mg/kg | ED2 (Mus musculus [3]): 200 mg/kg | ED50 (Mus musculus [2]): 6 mg/kg | ED40 (Rattus norvegicus): > 100 mg/kg

O=C(OCCN1CCN(c2ccccc2)CC1)c1ccccc1Nc1ccnc2cc(SC(F)(F)F)ccc12
ED2 (Mus musculus [3]): 300 mg/kg | ED50 (Mus musculus [2]): 9 mg/kg | ED40 (Rattus norvegicus): 100 mg/kg

O=C(OCCN1CCN(c2cccc(SC(F)(F)F)c2)CC1)c1ccccc1Nc1ccnc2cc(SC(F)(F)F)ccc12
ED2 (Mus musculus [3]): 200 mg/kg | ED50 (Mus musculus [2]): 60 mg/kg | ED40 (Rattus norvegicus): 180 mg/kg

O=C(OCCN1CCN(c2ccccc2)CC1)c1ccccc1Nc1ccnc2cc(OC(F)(F)F)ccc12
LD50 at 168 h [1]: 1300 mg/kg | ED2 (Mus musculus [3]): 300 mg/kg | ED50 (Mus musculus [2]): 24 mg/kg | ED40 (Rattus norvegicus): 40 mg/kg

O=C(OCCN1CCN(c2cccc(Cl)c2)CC1)c1ccccc1Nc1ccnc2cc(OC(F)(F)F)ccc12
LD50 at 168 h [1]: 4000 mg/kg | ED2 (Mus musculus [3]): 300 mg/kg | ED50 (Mus musculus [2]): 20 mg/kg | ED40 (Rattus norvegicus): 85 mg/kg

O=C(OCCN1CCN(c2cccc(C(F)(F)F)c2)CC1)c1ccccc1Nc1ccnc2cc(OC(F)(F)F)ccc12
LD50 at 168 h [1]: 1500 mg/kg | ED2 (Mus musculus [3]): 150 mg/kg | ED50 (Mus musculus [2]): 20 mg/kg | ED40 (Rattus norvegicus): 43 mg/kg

O=C(OCCN1CCN(c2cccc(OC(F)(F)F)c2)CC1)c1ccccc1Nc1ccnc2cc(OC(F)(F)F)ccc12
LD50 at 168 h [1]: 3500 mg/kg | ED2 (Mus musculus [3]): > 300 mg/kg | ED50 (Mus musculus [2]): 70 mg/kg | ED40 (Rattus norvegicus): 75 mg/kg

O=C(O)c1ccccc1Nc1ccnc2cc(C(F)(F)F)ccc12
LD50 at 168 h [1]: 1000 mg/kg | ED2 (Mus musculus [3]): > 600 mg/kg | ED50 (Mus musculus [2]): 18 mg/kg

Cc1c(N(C)C)c(=O)n(-c2ccccc2)n1C [AMINOPYRINE]
LD50 at 168 h [1]: 800 mg/kg | ED2 (Mus musculus [3]): 250 mg/kg | ED50 (Mus musculus [2]): 40 mg/kg | ED40 (Rattus norvegicus): 60 mg/kg

O=C(OCCN1CCN(c2cccc(C(F)(F)F)c2)CC1)c1ccccc1Nc1ccnc2cc(C(F)(F)F)ccc12 [ANTRAFENINE]
LD50 at 168 h [1]: 4000 mg/kg | ED2 (Mus musculus [3]): 30 mg/kg | ED50 (Mus musculus [2]): 6 mg/kg | ED40 (Rattus norvegicus): 40 mg/kg

O=C(OCC(O)CO)c1ccccc1Nc1ccnc2cc(Cl)ccc12 (stereo not given) [GLAFENINE]
ED2 (Mus musculus [3]): > 600 mg/kg | ED50 (Mus musculus [2]): 56 mg/kg | ED40 (Rattus norvegicus): 30 mg/kg
